Among the data in ChEMBL document CHEMBL1134797, “Synthesis and structural studies of aza analogues of functionalized amino acids: new anticonvulsant agents” (2001) are PI, ED50 and TD50 values, retold here.

The nature of test [1]: Protective index (TD50/ED50) value of the compound. It is filed as functional. The essentials: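 Protective index taken as rotorod TD50 divided by maximal electroshock ED50, both in mg/kg and both from dose–effect data at the time of peak effect.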
The test system of test [2] is Mus musculus. The experiment in a line: Tested against subcutaneous pentylenetetrazole (Metrazol) seizure test in mice after ip administration. In kind it is functional. The essentials: (§1)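 Given intraperitoneally to mice. […] Seizure protection scored in the maximal electroshock test or against subcutaneous pentylenetetrazole (Metrazol). Neurologic toxicity scored on the rotorod.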

The subject of test [3] is Mus musculus. As to the kind of experiment: Evaluated against neurological toxicity determined from the rotarod test in mice after ip administration. In kind it is functional. The essentials: as §1
(The rotarod test checks motor coordination on a turning rod.)

The test system of test [4] is Rattus norvegicus. As to the kind of experiment: Evaluated against neurological toxicity determined from the rotarod test in rat after po administration.
The test system of test [5] is Mus musculus. The experiment in a line: Evaluated against Maximal electroshock seizure test in mice after ip administration. It is filed as functional. In a few lines: as §1
For orientation: In the maximal electroshock model the usual endpoint is tonic extension of the hind limbs.

In test [6] the test system is Rattus norvegicus. As to the kind of experiment: Evaluated against Maximal electroshock seizure test in rat after po administration.

The structures appear in SMILES notation.

As a reminder, the ED50 is the dose that gives a 50% effect, or the effect in half of the subjects. A higher ED50 goes with a need for a large dose. Usually TD50 stands for the 50% point of the dose-response relation for the toxic effect studied. A lower TD50 goes with greater toxicity.

Regarding `CC(=O)NN(C(=O)NCc1ccccc1)c1nccs1`, the PI in test [1] came to 5.4. The median effective dose (ED50) in the test on Mus musculus [2] is more than 200 mg/kg; with Mus musculus [5], 22 mg/kg; with Rattus norvegicus [6], 6.2 mg/kg. Also, the TD50 is 120 mg/kg with Mus musculus [3] and more than 250 mg/kg in the test with Rattus norvegicus [4].

On to `CC(=O)NN(C(=O)NCc1ccccc1)c1ccccc1`, for which the ED50 was more than 300 mg/kg in the test on Mus musculus [2], more than 30 mg/kg in the test on Mus musculus [5] and more than 30 mg/kg with Rattus norvegicus [6]. In addition, the TD50 is more than 100 mg/kg with Mus musculus [3] and more than 30 mg/kg in the test on Rattus norvegicus [4].

`O=C1NC(=O)C(c2ccccc2)(c2ccccc2)N1` [PHENYTOIN]: the PI in test [1] turned out to be 6.6. The same compound had a TD50 in the test with Mus musculus [3] of 43 mg/kg. Besides, the ED50 turned out to be 6.5 mg/kg in the test with Mus musculus [5] and 23 mg/kg in the test on Rattus norvegicus [6].

As to `CCCC(CCC)C(=O)O` [VALPROIC ACID], in test [1], the PI was determined as 1.3. The TD50 with Mus musculus [3] was 480 mg/kg. For the same compound, the results for the ED50 in the test on Mus musculus [5] and with Rattus norvegicus [6] were 290 mg/kg and 400 mg/kg, respectively.

As for `CC(=O)NN(C)C(=O)NCc1ccccc1`, the PI in test [1] was more than 5.6. Also, the median effective dose (ED50) was more than 300 mg/kg in the test on Mus musculus [2], 89 mg/kg in the test with Mus musculus [5] and more than 30 mg/kg in the test on Rattus norvegicus [6]. The values for the TD50 in the test with Mus musculus [3] and with Rattus norvegicus [4] were more than 500 mg/kg and more than 30 mg/kg, respectively.

Take `CC(=O)NN(C(=O)NCc1ccccc1)c1ccccn1`: the ED50 is more than 100 mg/kg with Mus musculus [2], more than 30 mg/kg in the test with Mus musculus [5] and less than 30 mg/kg in the test on Rattus norvegicus [6]. The TD50 in the test with Mus musculus [3] was more than 100 mg/kg; with Rattus norvegicus [4], more than 30 mg/kg.

`CCC1(c2ccccc2)C(=O)NC(=O)NC1=O` [PHENOBARBITAL]: the PI in test [1] is 3.1. In the test with Mus musculus [3], this compound came in with a TD50 of 69 mg/kg. Further, the 50% effect level in the test on Mus musculus [5] (ED50) was put at a dose of 22 mg/kg.

Turning to `CC(=O)NN(C(=O)NCc1ccccc1)c1ncccn1`, the ED50 with Mus musculus [2] is more than 300 mg/kg; in the test on Mus musculus [5], more than 100 mg/kg; with Rattus norvegicus [6] it was approximately 30 mg/kg. The TD50 with Mus musculus [3] is more than 100 mg/kg; in the test on Rattus norvegicus [4], more than 30 mg/kg.

With `CC(=O)NNC(=O)NCc1ccccc1`, the ED50 is more than 300 mg/kg in the test with Mus musculus [2], more than 100 mg/kg in the test on Mus musculus [5] and 95 mg/kg in the test on Rattus norvegicus [6]. Further, the TD50 in the test with Mus musculus [3] and with Rattus norvegicus [4] was more than 160 mg/kg in each case.
